Assay results from ChEMBL document CHEMBL4304818, “1,3,4-Oxadiazol-2-ylbenzenesulfonamides as privileged structures for the inhibition of monoamine oxidase B” (Bioorg Med Chem Lett, 2019).
pIC50: −log10 of the molar value.

Assays:
[1] = target: T1, Amine oxidase [flavin-containing] B (Homo sapiens, UniProt P27338); test: Inhibition of human recombinant MAO-B expressed in insect cells microsomes assessed as enzyme residual activity preincubated at concentration of 4 times IC50 with enzyme for 24 hrs followed by twofold dilution and incubation at concentration of 2 times IC50 with enzyme for 20 mins using kynuramine as substrate by fluorescence spectrophotometry (reference value: 100%)
T1 sequence (P27338 whole entry): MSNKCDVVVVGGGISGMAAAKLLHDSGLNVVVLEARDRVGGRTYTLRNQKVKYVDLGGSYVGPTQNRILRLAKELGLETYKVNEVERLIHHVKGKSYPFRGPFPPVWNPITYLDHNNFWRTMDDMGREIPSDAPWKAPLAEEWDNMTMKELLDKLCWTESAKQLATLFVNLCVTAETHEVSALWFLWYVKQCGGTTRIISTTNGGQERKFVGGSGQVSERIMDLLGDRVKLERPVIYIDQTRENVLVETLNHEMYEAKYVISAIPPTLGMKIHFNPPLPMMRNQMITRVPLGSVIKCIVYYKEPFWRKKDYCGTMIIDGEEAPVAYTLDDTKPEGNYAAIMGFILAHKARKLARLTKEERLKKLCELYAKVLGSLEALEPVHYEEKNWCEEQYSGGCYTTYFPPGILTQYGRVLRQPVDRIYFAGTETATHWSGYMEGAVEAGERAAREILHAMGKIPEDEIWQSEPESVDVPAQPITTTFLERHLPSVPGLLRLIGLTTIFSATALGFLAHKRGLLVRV

[2] = target: T1, Amine oxidase [flavin-containing] B; test: Reversible inhibition of human recombinant MAO-B expressed in insect cells microsomes assessed as enzyme residual activity preincubated at concentration of 4 times IC50 with enzyme for 15 mins followed by dialysis of enzyme-inhibitor mixture for 24 hrs followed by twofold dilution and incubation at concentration of 2 times IC50 with enzyme for 20 mins using kynuramine as substrate by fluorescence …
[3] = target: T2, Amine oxidase [flavin-containing] A (Homo sapiens, UniProt P21397); test: Inhibition of human recombinant MAO-A expressed in insect cells microsomes assessed as inhibition of 4-hydroxyquinoline formation using kynuramine as substrate incubated for 20 mins by fluorescence spectrophotometry analysis
T2 sequence (P21397 whole entry): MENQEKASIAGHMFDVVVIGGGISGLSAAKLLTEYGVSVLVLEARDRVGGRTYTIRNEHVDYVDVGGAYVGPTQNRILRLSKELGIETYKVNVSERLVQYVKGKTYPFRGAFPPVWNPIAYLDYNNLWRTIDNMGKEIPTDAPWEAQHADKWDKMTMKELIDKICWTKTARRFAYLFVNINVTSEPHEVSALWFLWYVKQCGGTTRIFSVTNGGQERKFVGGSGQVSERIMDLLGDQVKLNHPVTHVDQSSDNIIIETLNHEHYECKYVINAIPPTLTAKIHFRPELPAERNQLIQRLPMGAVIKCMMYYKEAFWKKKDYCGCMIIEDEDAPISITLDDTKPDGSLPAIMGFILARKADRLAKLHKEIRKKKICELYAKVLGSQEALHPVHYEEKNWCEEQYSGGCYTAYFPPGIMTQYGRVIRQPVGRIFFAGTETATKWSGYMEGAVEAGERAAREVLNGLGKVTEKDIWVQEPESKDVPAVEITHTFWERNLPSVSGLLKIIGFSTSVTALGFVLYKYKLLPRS
Summary of the method: (§1)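 Recombinant human MAO-A and MAO-B as enzyme sources with kynuramine as non-selective substrate; product 4-hydroxyquinoline read by fluorescence spectrophotometry. Activity measured across a range of inhibitor concentrations, sigmoidal rate vs log[inhibitor] curves fitted for IC50; triplicate measurements, mean ± SD. Top concentration tested 100 µM. SI taken as IC50(MAO-A)/IC50(MAO-B).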

Homo sapiens = organism: Homo sapiens; test: Selectivity index, ratio of IC50 for human recombinant MAO-A expressed in insect cells microsomes to IC50 for human recombinant MAO-B expressed in insect cells microsomes; summary of the method: as §1
[4] = target: T1, Amine oxidase [flavin-containing] B; assay type: cell-based

Compound	Activity [1]	Activity [2]	pIC50 [3]	pIC50 [4]	Ratio IC50 (Homo sapiens)
NS(=O)(=O)c1ccc(-c2nnc(-c3ccc(Cl)c(Cl)c3)o2)cc1	44%	60%	–	–	–
NS(=O)(=O)c1ccc(C(=O)NNC(=O)c2ccccc2)cc1	–	–	4.20	< 4.00	< 0.6
NS(=O)(=O)c1ccc(C(=O)NNC(=O)c2ccc(Cl)cc2)cc1	–	–	4.25	4.93	4.8
NS(=O)(=O)c1cccc(-c2nnc(-c3ccc(Cl)cc3)o2)c1	–	–	< 4.00	6.68	> 476
NS(=O)(=O)c1cc(-c2nnc(-c3ccccc3)o2)ccc1Cl	–	–	< 4.00	6.36	> 228
Cc1ccc(-c2nnc(-c3cccc(S(N)(=O)=O)c3)o2)cc1	–	–	4.21	6.24	108
NS(=O)(=O)c1ccc(-c2nnc(-c3ccccc3)o2)cc1	–	–	4.19	6.77	380
Cc1ccc(-c2nnc(-c3ccccc3)o2)cc1S(N)(=O)=O	–	–	< 4.00	6.12	> 130
NS(=O)(=O)c1ccc(-c2nnc(-c3ccc(Cl)cc3)o2)cc1	–	–	4.17	7.32	1420
NS(=O)(=O)c1ccc(-c2nnc(-c3ccc(F)cc3)o2)cc1	–	–	4.08	7.10	1060

Continued, in another order:

Activity [1]	Activity [2]	pIC50 [3]	pIC50 [4]	Compound	Ratio IC50 (Homo sapiens)
–	–	4.87	5.00	NS(=O)(=O)c1ccc(C(=O)NNC(=O)c2ccc(Cl)c(Cl)c2)cc1	1.3
–	–	4.79	5.93	N#Cc1ccc(C(=O)NNC(=O)c2ccc(S(N)(=O)=O)cc2)cc1	14
–	–	4.40	< 4.00	NS(=O)(=O)c1ccc(C(=O)NNC(=O)c2ccc(F)cc2)cc1	< 0.4
–	–	4.46	6.01	NS(=O)(=O)c1cccc(-c2nnc(-c3ccc(F)cc3)o2)c1	35
–	–	4.61	6.50	N#Cc1ccc(-c2nnc(-c3ccc(S(N)(=O)=O)cc3)o2)cc1	76
